Assay results reported in ChEMBL document CHEMBL4265978, “In search of constrained FTY720 and phytosphingosine analogs as dual acting anticancer agents targeting metabolic and epigenetic pathways” (Eur J Med Chem, 2018).
Calls of active or inactive are those of the source. No cut-off for these calls is given here.

What was measured:
[1] = target: T1, Histone deacetylase (Mus musculus) (UniProt Q8VH37+Q9Z2V6+Q9Z2V5+O09106+Q8C2B3+P70288+O88895+Q91WA3+Q99N13+Q6NZM9+Q6P3E7); test: Inhibition of HDAC in MEF assessed as increase in histone H3 acetylation at 10 to 20 uM after 6 hrs by Western blot analysis; type: cell-based
In short: (§1)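 Histones acid-extracted in 0.2 N HCl overnight at 4°C; protein measured by BCA. Samples run on 4-12% gels and transferred to nitrocellulose, blocked in 5% BSA. Probed overnight at 4°C for acetyl-H3K9, H3K18, H4K5, H4K8 and total H3/H4, then with IRDye secondaries; infrared imaging.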

[2] = target: T1, Histone deacetylase (Mus musculus); test: Inhibition of HDAC in MEF assessed as increase in histone H4K5 acetylation at 10 uM after 6 hrs by Western blot analysis; type: cell-based; in short: as §1
[3] = target: T1, Histone deacetylase (Mus musculus); test: Inhibition of HDAC in MEF assessed as increase in histone H4 acetylation at 5 uM after 6 hrs by Western blot analysis; type: cell-based; in short: as §1
[4] = target: T1, Histone deacetylase (Mus musculus); test: Inhibition of HDAC in MEF assessed as increase in histone H3K18 acetylation at 6.1 uM after 24 hrs by Western blot analysis; type: cell-based; in short: as §1
[5] = target: T1, Histone deacetylase (Mus musculus); test: Inhibition of HDAC in MEF assessed as increase in histone H3 acetylation at 6.1 uM after 24 hrs by Western blot analysis; type: cell-based; in short: as §1
[6] = target: T1, Histone deacetylase (Mus musculus); test: Inhibition of HDAC in MEF assessed as increase in histone H4 acetylation at 10 uM after 6 hrs by Western blot analysis; type: cell-based; in short: as §1
[7] = target: T1, Histone deacetylase (Mus musculus); test: Inhibition of HDAC in MEF assessed as increase in histone H3 acetylation at 5 uM after 6 hrs by Western blot analysis; type: cell-based; in short: as §1
[8] = target: T1, Histone deacetylase (Mus musculus); test: Inhibition of HDAC in MEF assessed as increase in histone H3K9 acetylation at 5 uM after 6 hrs by Western blot analysis; type: cell-based; in short: as §1
[9] = target: Histone deacetylase (Homo sapiens) (UniProt Q13547+O15379+Q9UBN7+Q92769+Q9UQL6+Q8WUI4+Q9BY41+Q96DB2+P56524+Q9UKV0+Q969S8); test: Inhibition of HDAC (unknown origin) at 5 uM; type: protein assay
[10] = target: T1, Histone deacetylase (Mus musculus); test: Inhibition of HDAC in mouse FL5.12 cells assessed as increase in histone H3 acetylation at 10 uM after 6 hrs by Western blot analysis; type: cell-based; in short: as §1
[11] = target: T1, Histone deacetylase (Mus musculus); test: Inhibition of HDAC in MEF assessed as increase in histone H4K5 acetylation at 5 uM after 6 hrs by Western blot analysis; type: cell-based; in short: as §1
[12] = target: T1, Histone deacetylase (Mus musculus); test: Inhibition of HDAC in MEF assessed as increase in histone H4K8 acetylation at 5 uM after 6 hrs by Western blot analysis; type: cell-based; in short: as §1
[13] = target: T1, Histone deacetylase (Mus musculus); test: Inhibition of HDAC in MEF assessed as increase in histone H3K18 acetylation at 5 uM after 6 hrs by Western blot analysis; type: cell-based; in short: as §1
[14] = target: T1, Histone deacetylase (Mus musculus); test: Inhibition of HDAC in MEF assessed as increase in histone H3K9 acetylation at 6.1 uM after 24 hrs by Western blot analysis; type: cell-based; in short: as §1

CCCCCCCCc1ccc(CCC(N)(CO)COP(=O)(O)O)cc1 (centres undefined)
inhibition [1]: inactive | inhibition [2]: inactive | inhibition [3]: inactive | inhibition [4]: inactive | inhibition [5]: inactive | inhibition [6]: inactive | inhibition [7]: inactive | inhibition [8]: inactive | inhibition [9]: 60 to 75% | inhibition [10]: inactive | inhibition [11]: inactive | inhibition [12]: inactive | inhibition [13]: inactive | inhibition [14]: inactive
